Results as given in ChEMBL document CHEMBL3596173, “Structural Requirements for CNS Active Opioid Glycopeptides” (J Med Chem, 2015).
Starred links: 1 amine or outer side, 2 acyl side, 3 side chain; linkers in the order of their positions; H or OH if unused. Positions of bridges follow the written chain, without caps; N, C: chain ends. Non-standard residues stand in square brackets, D forms with d. Residues, ends and D or L forms follow the SMILES beside them. *: point of attachment. X1 = OC[C@H]1O[C@@H](O[C@H]2[C@H](O)[C@@H](O)[C@H](*)O[C@@H]2CO)[C@H](O)[C@@H](O)[C@@H]1O; βGlc = OC[C@H]1O[C@@H](*)[C@H](O)[C@@H](O)[C@@H]1O; dPen = CC(C)(S)[C@@H](N)C(=O)O; CH2CH2 = C(C[*:2])[*:1]; Aib = CC(C)(N)C(=O)O; Ava = NCCCCC(=O)O; GABA = NCCCC(=O)O

Legend:
Mus musculus [1] = experiment: Antinociceptive activity in icv dosed CD-1 mouse by 55 degC warm water tail-flick test; format: functional
Summary of the method: (§1)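 Male CD-1 mice (27−30 g), 8−10 per group. Compound in distilled water, given icv under light ether anaesthesia, 2 mm caudal and 2 mm lateral from bregma. 55 °C warm-water tail-flick: baseline latency taken first, and mice not responding within 5 s excluded. Retested at various times after dosing. %Antinociception = 100(test − control latency)/(10 − control latency). A50 doses derived.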

[2] = molecular target: T1, Delta-type opioid receptor (Homo sapiens, UniProt P41143); experiment: Displacement of [3H]-naltrindole from human delta opioid receptor expressed in CHO cells after 3 hrs by scintillation counting analysis; format: cell-based
T1 sequence (P41143 whole entry): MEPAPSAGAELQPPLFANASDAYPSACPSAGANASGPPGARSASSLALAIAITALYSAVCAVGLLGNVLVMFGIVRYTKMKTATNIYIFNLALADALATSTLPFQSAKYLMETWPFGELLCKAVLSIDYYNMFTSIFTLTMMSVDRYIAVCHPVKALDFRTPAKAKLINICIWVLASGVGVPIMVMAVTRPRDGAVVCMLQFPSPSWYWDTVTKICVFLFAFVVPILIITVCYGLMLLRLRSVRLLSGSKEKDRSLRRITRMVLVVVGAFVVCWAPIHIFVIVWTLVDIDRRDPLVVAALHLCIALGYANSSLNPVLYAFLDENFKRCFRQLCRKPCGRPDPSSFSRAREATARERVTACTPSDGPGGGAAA
Summary of the method: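 Binding used CHO-cell membranes bearing human δ receptor and 0.2 nM (final) [3H]naltrindole, incubated 3 h at 25 °C in 50 mM Tris-HCl pH 7.5. Nonspecific binding was defined with 100 μM naloxone. Samples were glass-fiber filtered, washed with cold buffer and scintillation counted. IC50 came from a log-probit least-squares fit and was converted to Ki as IC50/(1+S).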

Mus musculus [3] = experiment: Antinociceptive activity in iv dosed CD-1 mouse assessed as time required to show maximum activity by 55 degC warm water tail-flick test; format: functional
Summary of the method: (§2)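 Male CD-1 mice (27−30 g), 8−10 per group. Compound in 0.9% saline, injected into the tail vein at 0.1 mL/10 g after the vein was dilated in 40 °C water. Tail immersion in 55 °C water, with baseline latency first and 5 s non-responders excluded. Tested at intervals post-dose. %Antinociception = 100(test − control latency)/(10 − control latency). A50 values obtained.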

Mus musculus [4] = experiment: Antinociceptive activity in iv dosed CD-1 mouse by 55 degC warm water tail-flick test; format: functional; summary of the method: as §2
Mus musculus [5] = experiment: Antinociceptive activity in icv dosed CD-1 mouse assessed as time required to show maximum activity by 55 degC warm water tail-flick test; format: functional; summary of the method: as §1
Mu-type opioid receptor = Mu-type opioid receptor (Homo sapiens, UniProt P35372); experiment: Displacement of [3H]-DAMGO from human mu opioid receptor expressed in CHO cells after 60 mins by scintillation counting analysis; format: cell-based
Chain of Mu-type opioid receptor (P35372 whole entry): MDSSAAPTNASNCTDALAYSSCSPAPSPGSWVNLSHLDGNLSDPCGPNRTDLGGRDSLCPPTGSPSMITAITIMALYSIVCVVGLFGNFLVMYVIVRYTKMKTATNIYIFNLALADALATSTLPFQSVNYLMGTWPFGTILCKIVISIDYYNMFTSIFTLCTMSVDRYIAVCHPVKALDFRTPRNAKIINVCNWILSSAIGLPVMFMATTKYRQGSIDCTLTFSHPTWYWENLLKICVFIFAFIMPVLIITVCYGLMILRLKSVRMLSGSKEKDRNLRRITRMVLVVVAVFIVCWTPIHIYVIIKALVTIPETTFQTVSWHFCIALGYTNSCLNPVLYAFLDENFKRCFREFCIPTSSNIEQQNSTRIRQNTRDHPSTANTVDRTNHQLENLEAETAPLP
Summary of the method: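 Membranes from CHO cells stably expressing human μ receptor were incubated with 0.25 nM (final) [3H]DAMGO in 50 mM Tris-HCl pH 7.5 for 60 min at 25 °C. Bound radioligand was separated by glass-fiber filtration with cold buffer washes and counted by scintillation. IC50 came from a least-squares log-probit fit, and Ki from IC50/(1+S).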

[6] = molecular target: T2, Kappa-type opioid receptor (Homo sapiens, UniProt P41145); experiment: Displacement of [3H]-U69593 from human kappa opioid receptor expressed in CHO cells after 60 mins by scintillation counting analysis; format: cell-based
T2 sequence (P41145 whole entry): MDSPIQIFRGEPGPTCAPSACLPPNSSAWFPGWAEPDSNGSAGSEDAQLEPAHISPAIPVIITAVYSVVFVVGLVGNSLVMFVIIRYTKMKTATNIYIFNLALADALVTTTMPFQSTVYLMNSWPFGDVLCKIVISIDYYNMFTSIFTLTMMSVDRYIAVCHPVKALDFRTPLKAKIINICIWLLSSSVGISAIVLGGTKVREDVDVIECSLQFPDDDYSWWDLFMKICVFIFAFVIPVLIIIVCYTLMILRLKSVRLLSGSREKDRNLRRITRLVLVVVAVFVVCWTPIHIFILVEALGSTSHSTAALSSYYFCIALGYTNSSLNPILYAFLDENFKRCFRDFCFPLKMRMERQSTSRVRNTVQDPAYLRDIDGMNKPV
Summary of the method: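 Human κ receptor stably expressed in CHO cells was used as a membrane prep. It was incubated with 1 nM (final) [3H]U69,593 for 60 min at 25 °C in 50 mM Tris-HCl pH 7.5, with 10 μM naloxone defining nonspecific binding. Samples were filtered through glass-fiber filters presoaked ≥30 min in 0.1% polyethylenimine, washed cold and scintillation counted. Ki was derived from a log-probit IC50 via IC50/(1+S).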

Mus musculus [7] = experiment: Antinociceptive activity in icv dosed CD-1 mouse assessed as time duration of activity by 55 degC warm water tail-flick test; format: functional; summary of the method: as §1
Mus musculus [8] = experiment: Antinociceptive activity in iv dosed ICR mouse by 55 degC warm water tail-flick test; format: functional
Mus musculus [9] = experiment: Antinociceptive activity in icv dosed ICR mouse by 55 degC warm water tail-flick test; format: functional
[10] = molecular target: T2, Kappa-type opioid receptor; experiment: Displacement of [3H]-U69593 from human kappa opioid receptor expressed in CHO cells at 10 uM after 60 mins by scintillation counting analysis […]; format: cell-based
[11] = molecular target: T1, Delta-type opioid receptor; experiment: Displacement of [3H]-naltrindole from human delta opioid receptor expressed in CHO cells at 10 uM after 3 hrs by scintillation counting analysis relative to control; format: cell-based
Mus musculus [12] = experiment: Antinociceptive activity in iv dosed CD-1 mouse assessed as time duration of activity by 55 degC warm water tail-flick test; format: functional; summary of the method: as §2
[13] = molecular target: T2, Kappa-type opioid receptor; experiment: Binding affinity to kappa opioid receptor (unknown origin)
Summary of the method: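 CHO cell membranes stably expressing the human κ-opioid receptor. Incubated with 1 nM [3H]U69,593 for 60 min at 25 °C in 50 mM Tris-HCl, pH 7.5. Naloxone 10 μM defined nonspecific binding. Filters presoaked at least 30 min in 0.1% polyethylenimine, then washed and counted. Ki calculated from IC50 (log-probit fit).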

[14] = molecular target: T1, Delta-type opioid receptor; experiment: Binding affinity to delta opioid receptor (unknown origin)
Summary of the method: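 Membranes from CHO cells stably expressing the human δ-opioid receptor. Incubated 3 h at 25 °C with 0.2 nM [3H]naltrindole in 50 mM Tris-HCl, pH 7.5. Nonspecific binding with 100 μM naloxone. Glass-fibre filtration, cold-buffer washes, scintillation counting. IC50 from log-probit least-squares fit, converted to Ki.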

Compound | A50 (Mus musculus [1]) [nmol] | Ki [2] [nM] | Time (Mus musculus [3]) [min] | A50 (Mus musculus [4]) [µmol/kg] | Time (Mus musculus [5]) [min] | Ki (Mu-type opioid receptor) [nM] | Ki [6] [nM] | other results
CC(C)C[C@H](NC(=O)[C@H](CO[C@@H]1O[C@H](CO)[C@@H](O)[C@H](O)[C@H]1O)NC(=O)[C@H](CCCCN)NC(=O)[C@H](CC(C)C)NC(=O)[C@H](C)NC(=O)[C@H](CCCCN)NC(=O)[C@H](CCC(=O)O)NC(=O)C(C)(C)NC(=O)[C@H](CC(C)C)NC(=O)[C@H](CC(N)=O)NC(=O)CCCCNC(=O)[C@H](CC(C)C)NC(=O)[C@H](Cc1ccccc1)NC(=O)CNC(=O)[C@@H](NC(=O)[C@@H](N)Cc1ccc(O)cc1)[C@@H](C)O)C(N)=O (H-YTGFL[Ava]NL[Aib]EKALKS(βGlc)L-NH2) | 0.371 | 3.8 | 30 | 0.36 | 10 | 1.4 | 12 | 
CC(C)C[C@H](NC(=O)[C@H](CO[C@@H]1O[C@H](CO)[C@@H](O)[C@H](O)[C@H]1O)NC(=O)[C@H](CCCCN)NC(=O)[C@H](CC(C)C)NC(=O)[C@H](C)NC(=O)[C@H](CCCCN)NC(=O)[C@H](CCC(=O)O)NC(=O)C(C)(C)NC(=O)[C@H](CC(C)C)NC(=O)[C@H](CC(N)=O)NC(=O)CCCNC(=O)[C@H](CC(C)C)NC(=O)[C@H](Cc1ccccc1)NC(=O)CNC(=O)[C@@H](NC(=O)[C@@H](N)Cc1ccc(O)cc1)[C@@H](C)O)C(N)=O (H-YTGFL[GABA]NL[Aib]EKALKS(βGlc)L-NH2) | 0.046 | 4.2 | 30 | 0.31 | 10 | 4.3 | 11 | Time (Mus musculus [7]): 90 min
CC(C)C[C@H](NC(=O)[C@H](CO[C@@H]1O[C@H](CO)[C@@H](O)[C@H](O)[C@H]1O)NC(=O)[C@H](CCCCN)NC(=O)[C@H](CC(C)C)NC(=O)[C@H](C)NC(=O)[C@H](CCCCN)NC(=O)[C@H](CCC(=O)O)NC(=O)C(C)(C)NC(=O)[C@H](CC(C)C)NC(=O)[C@H](CC(N)=O)NC(=O)[C@@H]1CCCN1C(=O)[C@H](CC(C)C)NC(=O)[C@H](Cc1ccccc1)NC(=O)CNC(=O)[C@@H](NC(=O)[C@@H](N)Cc1ccc(O)cc1)[C@@H](C)O)C(N)=O | 0.739 | 3.6 | 30 | 0.36 | 10 | 2.6 | 2.3 | 
CC(C)C[C@H](NC(=O)[C@H](Cc1ccccc1)NC(=O)CNC(=O)[C@@H](NC(=O)[C@@H](N)Cc1ccc(O)cc1)[C@@H](C)O)C(=O)N[C@@H](CO[C@@H]1O[C@H](CO)[C@@H](O[C@@H]2O[C@H](CO)[C@@H](O)[C@H](O)[C@H]2O)[C@H](O)[C@H]1O)C(N)=O (H-YTGFLS(X1)-NH2) |  | 9.2 |  |  |  | 5 | 42 | A50 (Mus musculus [8]): 4.07 µmol/kg; A50 (Mus musculus [9]): 0.018 nmol
CC(C)C[C@H](NC(=O)[C@H](CO[C@@H]1O[C@H](CO)[C@@H](O)[C@H](O)[C@H]1O)NC(=O)[C@H](CCCCN)NC(=O)[C@H](CC(C)C)NC(=O)[C@H](C)NC(=O)[C@H](CC(N)=O)NC(=O)[C@H](CC(N)=O)NC(=O)C(C)(C)NC(=O)[C@H](CC(C)C)NC(=O)[C@H](CC(N)=O)NC(=O)CNC(=O)CNC(=O)[C@H](Cc1ccccc1)N(C)C(=O)CNC(=O)[C@@H](C)NC(=O)[C@@H](N)Cc1ccc(O)cc1)C(N)=O |  |  |  |  |  | 120 |  | Activity [10]: 16%; Activity [11]: 0%
CC(C)C[C@H](NC(=O)[C@H](CO[C@@H]1O[C@H](CO)[C@@H](O[C@@H]2O[C@H](CO)[C@@H](O)[C@H](O)[C@H]2O)[C@H](O)[C@H]1O)NC(=O)[C@H](CCCCN)NC(=O)[C@H](CC(C)C)NC(=O)[C@H](C)NC(=O)[C@H](CCCCN)NC(=O)[C@H](CCC(=O)O)NC(=O)C(C)(C)NC(=O)[C@H](CC(C)C)NC(=O)[C@H](CC(N)=O)NC(=O)CCCNC(=O)[C@H](CC(C)C)NC(=O)[C@H](Cc1ccccc1)NC(=O)CNC(=O)[C@@H](NC(=O)[C@@H](N)Cc1ccc(O)cc1)[C@@H](C)O)C(N)=O (H-YTGFL[GABA]NL[Aib]EKALKS(X1)L-NH2) | 0.165 | 17 |  | 1.13 |  | 13 | 52 | Time (Mus musculus [12]): 180 min
CC1(C)SCCSC[C@@H](NC(=O)[C@@H](N)Cc2ccc(O)cc2)C(=O)N[C@@H](Cc2ccccc2)C(=O)N[C@H]1C(N)=O (H-Y[dC]F[dPen]-NH2; linker 2-4 via CH2CH2) |  |  |  |  |  |  |  | Ki [13]: 2000 nM; Ki [14]: 24.8 nM
CC(C)C[C@H](NC(=O)[C@H](CO[C@@H]1O[C@H](CO)[C@@H](O)[C@H](O)[C@H]1O)NC(=O)[C@H](CCCCN)NC(=O)[C@H](CC(C)C)NC(=O)[C@H](C)NC(=O)[C@H](CC(N)=O)NC(=O)[C@H](CCC(=O)O)NC(=O)C(C)(C)NC(=O)[C@H](CC(C)C)NC(=O)[C@H](CC(N)=O)NC(=O)CNC(=O)CNC(=O)[C@H](Cc1ccccc1)N(C)C(=O)CNC(=O)[C@@H](C)NC(=O)[C@@H](N)Cc1ccc(O)cc1)C(N)=O |  |  |  |  |  | 1200 |  | Activity [10]: 0%; Activity [11]: 0%
